Test results from ChEMBL document CHEMBL4602720, “Degradation versus Inhibition: Development of Proteolysis-Targeting Chimeras for Overcoming Statin-Induced Compensatory Upregulation of 3-Hydroxy-3-methylglutaryl Coenzyme A Reductase” (J Med Chem, 2020).
Activity calls are given as the source filed them. The calls are words filed in the database; no cut-off is given here.

Key:
[1] = biological target: T1, Protein cereblon/3-hydroxy-3-methylglutaryl-coenzyme A reductase (Cricetulus griseus) (UniProt P00347+G3H338); experiment: Protac activity at CRBN/HMGCR in Insig-1/Insig-2 deficient Chinese hamster SRD15 cells assessed as HMGCR level at 0.03 uM after 16 hrs by immunoblotting analysis (reference value: 1)
How it was run: (§1)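 Dose-response in SRD15 cells in Medium A with 5% FBS, 16 h treatment, DMSO final 0.1% or lower. RIPA lysates immunoblotted for HMGCR. HMGCR densitometry normalized to actin, with the DMSO group set to 1. Three repeats. DC50 is taken from a dose-response fit of the semi-quantitative blots, mean of 3 independent experiments.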

[2] = biological target: T2, 3-hydroxy-3-methylglutaryl-coenzyme A reductase (Homo sapiens) (UniProt P04035); experiment: Inhibition of GFP-labelled HMGCR (unknown origin) expressed in lentivirus Chinese hamster SRD15 cells assessed as reduction in cholesterol biosynthesis at 1 uM after 16 hrs by Hoechst staining based laser-scanning microscopic method; type: cell-based
T2 sequence (whole entry): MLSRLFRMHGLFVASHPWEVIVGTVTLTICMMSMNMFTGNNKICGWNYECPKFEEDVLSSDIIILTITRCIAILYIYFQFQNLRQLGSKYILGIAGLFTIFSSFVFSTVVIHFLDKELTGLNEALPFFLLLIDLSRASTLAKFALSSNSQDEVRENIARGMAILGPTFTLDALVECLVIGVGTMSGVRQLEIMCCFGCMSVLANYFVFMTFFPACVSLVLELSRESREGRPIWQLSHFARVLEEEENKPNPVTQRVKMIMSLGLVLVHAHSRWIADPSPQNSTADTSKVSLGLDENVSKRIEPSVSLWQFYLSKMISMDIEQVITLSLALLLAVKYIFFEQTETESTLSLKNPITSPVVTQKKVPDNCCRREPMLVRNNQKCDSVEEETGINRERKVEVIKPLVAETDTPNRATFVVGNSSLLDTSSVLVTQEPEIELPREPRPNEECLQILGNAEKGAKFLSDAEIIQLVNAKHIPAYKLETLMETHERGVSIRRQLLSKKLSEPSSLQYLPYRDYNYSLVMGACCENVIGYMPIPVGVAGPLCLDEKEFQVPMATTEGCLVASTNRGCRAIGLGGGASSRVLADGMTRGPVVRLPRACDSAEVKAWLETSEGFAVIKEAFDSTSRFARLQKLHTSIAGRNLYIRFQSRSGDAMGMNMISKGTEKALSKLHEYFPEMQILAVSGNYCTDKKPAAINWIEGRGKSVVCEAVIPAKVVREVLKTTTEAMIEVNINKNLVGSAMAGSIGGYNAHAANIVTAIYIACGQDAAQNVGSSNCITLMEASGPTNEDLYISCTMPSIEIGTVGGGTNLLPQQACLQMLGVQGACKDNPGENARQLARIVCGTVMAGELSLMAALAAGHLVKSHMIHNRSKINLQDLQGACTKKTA

[3] = biological target: T1, Protein cereblon/3-hydroxy-3-methylglutaryl-coenzyme A reductase (Cricetulus griseus); experiment: Protac activity at CRBN/HMGCR in Insig-1/Insig-2 deficient Chinese hamster SRD15 cells assessed as induction of HMGCR degradation at 1 uM after 16 hrs by immunoblotting analysis relative to control; how it was run: as §1
[4] = biological target: T3, Sterol regulatory element-binding protein 2 (Mus musculus) (UniProt Q3U1N2); experiment: Activation of SREBP2 pathway in mouse primary hepatocytes assessed as increase in LDLR mRNA expression at 0.3 to 1 uM afer 16 hrs by quantitative real-time PCR analysis; type: cell-based
T3 sequence (whole entry): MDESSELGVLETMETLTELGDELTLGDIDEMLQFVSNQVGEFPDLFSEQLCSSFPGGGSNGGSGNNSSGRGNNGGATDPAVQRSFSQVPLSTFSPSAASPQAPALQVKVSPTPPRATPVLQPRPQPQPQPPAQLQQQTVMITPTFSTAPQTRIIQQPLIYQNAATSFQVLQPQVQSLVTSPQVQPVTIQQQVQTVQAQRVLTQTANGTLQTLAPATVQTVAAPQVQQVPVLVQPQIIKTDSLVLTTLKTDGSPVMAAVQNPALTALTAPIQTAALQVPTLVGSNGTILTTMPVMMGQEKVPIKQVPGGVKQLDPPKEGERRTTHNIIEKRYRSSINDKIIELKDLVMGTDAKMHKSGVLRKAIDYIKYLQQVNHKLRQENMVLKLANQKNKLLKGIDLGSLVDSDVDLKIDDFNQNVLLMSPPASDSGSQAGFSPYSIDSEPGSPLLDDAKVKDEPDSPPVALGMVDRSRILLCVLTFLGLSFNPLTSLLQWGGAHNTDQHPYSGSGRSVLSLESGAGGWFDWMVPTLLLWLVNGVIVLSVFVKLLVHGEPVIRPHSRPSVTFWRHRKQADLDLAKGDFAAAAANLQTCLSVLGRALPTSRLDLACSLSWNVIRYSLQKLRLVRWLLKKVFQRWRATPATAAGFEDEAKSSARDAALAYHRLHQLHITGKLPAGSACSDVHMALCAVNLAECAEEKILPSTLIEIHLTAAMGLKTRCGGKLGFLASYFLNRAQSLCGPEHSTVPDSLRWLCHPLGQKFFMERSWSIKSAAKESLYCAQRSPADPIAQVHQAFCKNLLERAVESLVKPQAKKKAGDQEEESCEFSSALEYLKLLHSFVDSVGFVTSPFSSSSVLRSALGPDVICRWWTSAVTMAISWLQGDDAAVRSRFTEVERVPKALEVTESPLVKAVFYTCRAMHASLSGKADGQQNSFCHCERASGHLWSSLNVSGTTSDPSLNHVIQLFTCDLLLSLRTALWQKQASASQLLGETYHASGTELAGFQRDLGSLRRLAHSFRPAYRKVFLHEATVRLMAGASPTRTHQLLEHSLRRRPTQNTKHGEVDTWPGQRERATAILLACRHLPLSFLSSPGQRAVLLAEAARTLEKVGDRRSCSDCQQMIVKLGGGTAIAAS

[5] = biological target: T1, Protein cereblon/3-hydroxy-3-methylglutaryl-coenzyme A reductase (Cricetulus griseus); experiment: Protac activity at CRBN/HMGCR in Insig-1/Insig-2 deficient Chinese hamster SRD15 cells assessed as HMGCR level at 0.01 uM after 16 hrs by immunoblotting analysis (reference value: 1); how it was run: as §1
Target sequence in this assay (G3H338 1-445 partner): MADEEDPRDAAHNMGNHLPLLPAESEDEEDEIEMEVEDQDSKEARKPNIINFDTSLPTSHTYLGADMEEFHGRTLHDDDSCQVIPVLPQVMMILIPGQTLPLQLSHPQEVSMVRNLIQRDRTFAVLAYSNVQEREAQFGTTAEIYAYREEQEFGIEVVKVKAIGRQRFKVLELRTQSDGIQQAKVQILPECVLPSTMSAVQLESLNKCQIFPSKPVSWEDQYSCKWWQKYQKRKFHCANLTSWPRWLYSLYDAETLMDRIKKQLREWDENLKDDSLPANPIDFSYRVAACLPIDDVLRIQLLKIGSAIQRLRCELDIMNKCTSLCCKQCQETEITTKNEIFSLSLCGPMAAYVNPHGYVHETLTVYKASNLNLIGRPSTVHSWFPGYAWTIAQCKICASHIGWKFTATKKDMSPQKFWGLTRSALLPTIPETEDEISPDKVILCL
Target sequence in this assay (P00347 whole entry): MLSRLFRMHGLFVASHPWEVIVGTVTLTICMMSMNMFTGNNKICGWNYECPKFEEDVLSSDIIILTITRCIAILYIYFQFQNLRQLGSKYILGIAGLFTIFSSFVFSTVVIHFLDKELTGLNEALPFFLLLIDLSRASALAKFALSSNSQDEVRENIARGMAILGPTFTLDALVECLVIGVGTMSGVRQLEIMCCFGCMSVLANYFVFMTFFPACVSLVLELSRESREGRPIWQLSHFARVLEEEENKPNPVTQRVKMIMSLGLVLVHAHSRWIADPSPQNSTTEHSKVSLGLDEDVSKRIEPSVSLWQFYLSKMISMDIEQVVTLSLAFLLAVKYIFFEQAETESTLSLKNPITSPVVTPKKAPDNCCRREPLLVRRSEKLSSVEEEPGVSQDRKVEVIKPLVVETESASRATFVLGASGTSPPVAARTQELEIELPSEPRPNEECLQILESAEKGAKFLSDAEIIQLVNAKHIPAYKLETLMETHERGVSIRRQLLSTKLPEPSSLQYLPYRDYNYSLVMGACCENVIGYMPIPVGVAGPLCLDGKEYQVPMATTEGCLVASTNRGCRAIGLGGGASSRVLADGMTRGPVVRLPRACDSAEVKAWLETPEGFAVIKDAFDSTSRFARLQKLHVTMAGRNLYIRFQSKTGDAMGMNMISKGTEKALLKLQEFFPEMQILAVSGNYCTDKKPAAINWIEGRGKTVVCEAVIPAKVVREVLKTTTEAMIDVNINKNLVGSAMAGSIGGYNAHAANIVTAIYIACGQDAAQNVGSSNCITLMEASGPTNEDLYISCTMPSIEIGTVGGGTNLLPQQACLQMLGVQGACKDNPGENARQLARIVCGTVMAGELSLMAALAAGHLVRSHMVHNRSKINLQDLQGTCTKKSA

[6] = biological target: T1, Protein cereblon/3-hydroxy-3-methylglutaryl-coenzyme A reductase (Cricetulus griseus); experiment: Protac activity at CRBN/HMGCR in Insig-1/Insig-2 deficient Chinese hamster SRD15 cells assessed as HMGCR level at 1 uM after 16 hrs by immunoblotting analysis relative to control; how it was run: as §1
Target sequence in this assay (G3H338 1-445 partner): as the sequence (G3H338 1-445 partner) above
Target sequence in this assay (P00347 whole entry): as the sequence (P00347 whole entry) above

[7] = biological target: T1, Protein cereblon/3-hydroxy-3-methylglutaryl-coenzyme A reductase (Cricetulus griseus); experiment: Protac activity at CRBN/HMGCR in Insig-1/Insig-2 deficient Chinese hamster SRD15 cells assessed as HMGCR level at 1 uM after 16 hrs in presence of 0.1 uM pomalidomide by immunoblotting analysis (reference value: 1)
Target sequence in this assay (G3H338 1-445 partner): as the sequence (G3H338 1-445 partner) above
Target sequence in this assay (P00347 whole entry): as the sequence (P00347 whole entry) above

[8] = biological target: Protein cereblon/3-hydroxy-3-methylglutaryl-coenzyme A reductase (Homo sapiens) (UniProt P04035+Q96SW2); experiment: Protac activity at human Flag-tagged CRBN/Myc-tagged HMGCR expressed in HEK293T cells assessed as induction of HMGCR immunoprecipitation 1 uM preincubated for 16 hrs followed by atorvastatin addition addition and measured after 5 hrs in presence of MG132 by Western blot analysis; type: cell-based; details: HEK-293T
Chain of Protein cereblon/3-hydroxy-3-methylglutaryl-coenzyme A reductase (Homo sapiens) (Q96SW2 whole entry, looked up, one chain of several): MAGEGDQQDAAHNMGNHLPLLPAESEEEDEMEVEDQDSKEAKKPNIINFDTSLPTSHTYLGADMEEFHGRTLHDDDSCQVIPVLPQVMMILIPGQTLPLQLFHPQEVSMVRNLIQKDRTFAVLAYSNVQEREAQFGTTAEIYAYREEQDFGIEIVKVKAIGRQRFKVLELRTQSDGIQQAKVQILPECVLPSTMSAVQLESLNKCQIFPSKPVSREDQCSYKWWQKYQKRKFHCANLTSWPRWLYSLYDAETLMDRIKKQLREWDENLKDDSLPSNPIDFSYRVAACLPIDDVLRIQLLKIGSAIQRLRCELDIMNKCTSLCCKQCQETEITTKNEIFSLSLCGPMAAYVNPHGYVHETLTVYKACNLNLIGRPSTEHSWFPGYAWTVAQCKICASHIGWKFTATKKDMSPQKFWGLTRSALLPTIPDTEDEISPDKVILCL

CC(C)c1c(C(=O)Nc2ccccc2)c(-c2cccc(OCCCc3cn(CCOCCOCCOCCOCCNc4cccc5c4C(=O)N(C4CCC(=O)NC4=O)C5=O)nn3)c2)c(-c2ccc(F)cc2)n1CC[C@@H](O)C[C@@H](O)CC(=O)O (stereo partly drawn)
fold change (FC) [1]: 0.6 | inhibition [2]: Active | Activity [3]: 70% | Activity [4]: Active | fold change (FC) [5]: 0.8 | Activity [6]: 50% | fold change (FC) [7]: 0.4 | Activity [8]: inactive
